# Where two headings read alike, the source gives them in different places.
# Assays:
# [1] = both acetate and freebase forms, cited from earlier work
# Safety and tolerability = format: in vivo, human (healthy adult participants)
# In short: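 Healthy adults received single 100-mg oral doses of 4×25-mg tablets, either fasted, after a high-fat meal, or after five evening doses of rabeprazole 20 mg. Safety was monitored by physical examination, laboratory tests, ECG, concomitant medication review, and AE frequency and severity. The safety population comprised all participants receiving ≥1 dose of study medication.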
# [2] = cited from earlier work
# [3] = format: in vivo, human (healthy adult participants); conditions: for AUC(0-inf) / AUC(0-t) / Cmax / half-life / Tmax: human, plasma, po; for Tmax: median (range)
# [4] = Treatment A: 100-mg tablets, fasted, n = 24
# [5] = Treatment B: 100-mg tablets + high-fat meal, n = 23
# [6] = Treatment C: 100-mg tablets + rabeprazole 20 mg, n = 23
# [7] = Treatment D: 100-mg oral solution, n = 24
# [8] = 100-mg oral solution (test) versus 100-mg tablets (reference)
# [9] = 100-mg tablets + high-fat meal (test) versus 100-mg tablets (reference)
# [10] = 100-mg tablets + rabeprazole 20-mg (test) versus 100-mg tablets (reference)
smiles,measurement,setting,value
"C[C@H]1Oc2cc(cnc2N)-c2c(nn(C)c2C#N)CN(C)C(=O)c2ccc(F)cc21 [Lorlatinib, (10R)‐7‐amino‐12‐fluoro‐2,10,16‐trimethyl‐15‐oxo‐10,15,16,17‐tetrahydro‐2H‐8,4‐(metheno)pyrazolo[4,3‐h][2,5,11]‐benzoxadiazacyclotetradecine‐3‐carbonitrile]",Aqueous solubility,[1]; pH 7.7,100 µg/mL
same,Aqueous solubility,[1]; pH <2,> 10000 µg/mL
same,Participants with any serious treatment-related AE,Safety and tolerability; [4],0 n (%)
same,Participants with any treatment-emergent AE,Safety and tolerability; [4],19 (79) n (%)
same,Participants with any treatment-related AE,Safety and tolerability; [4],19 (79) n (%)
same,Treatment-related AE: Acne,Safety and tolerability; [4],4 (17) n (%)
same,Treatment-related AE: Diarrhea,Safety and tolerability; [4],3 (13) n (%)
same,Treatment-related AE: First-degree AV block,Safety and tolerability; [4],5 (21) n (%)
same,Treatment-related AE: Headache,Safety and tolerability; [4],7 (29) n (%)
same,Participants with any serious treatment-related AE,Safety and tolerability; [5],0 n (%)
same,Participants with any treatment-emergent AE,Safety and tolerability; [5],15 (65) n (%)
same,Participants with any treatment-related AE,Safety and tolerability; [5],15 (65) n (%)
same,Treatment-related AE: Acne,Safety and tolerability; [5],2 (9) n (%)
same,Treatment-related AE: Diarrhea,Safety and tolerability; [5],1 (4) n (%)
same,Treatment-related AE: First-degree AV block,Safety and tolerability; [5],2 (9) n (%)
same,Treatment-related AE: Headache,Safety and tolerability; [5],4 (17) n (%)
same,Participants with any serious treatment-related AE,Safety and tolerability; [6],0 n (%)
same,Participants with any treatment-emergent AE,Safety and tolerability; [6],19 (83) n (%)
same,Participants with any treatment-related AE,Safety and tolerability; [6],19 (83) n (%)
same,Treatment-related AE: Acne,Safety and tolerability; [6],2 (9) n (%)
same,Treatment-related AE: Diarrhea,Safety and tolerability; [6],2 (9) n (%)
same,Treatment-related AE: First-degree AV block,Safety and tolerability; [6],4 (17) n (%)
same,Treatment-related AE: Headache,Safety and tolerability; [6],7 (30) n (%)
same,Participants with any serious treatment-related AE,Safety and tolerability; [7],0 n (%)
same,Participants with any treatment-emergent AE,Safety and tolerability; [7],16 (67) n (%)
same,Participants with any treatment-related AE,Safety and tolerability; [7],16 (67) n (%)
same,Treatment-related AE: Acne,Safety and tolerability; [7],4 (17) n (%)
same,Treatment-related AE: Diarrhea,Safety and tolerability; [7],2 (8) n (%)
same,Treatment-related AE: First-degree AV block,Safety and tolerability; [7],3 (13) n (%)
same,Treatment-related AE: Headache,Safety and tolerability; [7],6 (25) n (%)
same,Deaths during the study,Safety and tolerability; all treatment periods,no deaths
same,Participants with serious or severe treatment-related AEs,Safety and tolerability; all treatment periods,No participants
same,AEs mild in severity (of all AEs),"Safety and tolerability; all treatment periods, remainder moderate",119 of 135
same,Geometric mean maximum plasma concentration (Cmax),[2]; 100 mg/100 μCi [14C]lorlatinib,about 600 ng/mL
same,Renal clearance,[2]; 100 mg/100 μCi [14C]lorlatinib,1.6 mL/min
same,Urinary excretion of unchanged lorlatinib,[2]; 100 mg/100 μCi [14C]lorlatinib,~0.7%
same,Mean terminal plasma elimination half-life (t1/2),[2]; human ADME studies,about 20 hours
same,"Ratio (Test/Reference) of Adjusted Means, AUCinf",[3]; [8],107.9%
same,"Ratio (Test/Reference) of Adjusted Means, AUClast",[3]; [8],107.8%
same,"Ratio (Test/Reference) of Adjusted Means, Cmax",[3]; [8],129.7%
same,"Ratio (Test/Reference) of Adjusted Means, AUCinf",[3]; [9],104.7%
same,"Ratio (Test/Reference) of Adjusted Means, AUClast",[3]; [9],104.6%
same,"Ratio (Test/Reference) of Adjusted Means, Cmax",[3]; [9],90.9%
same,"Ratio (Test/Reference) of Adjusted Means, AUCinf",[3]; [10],100.9%
same,"Ratio (Test/Reference) of Adjusted Means, AUClast",[3]; [10],99.7%
same,"Ratio (Test/Reference) of Adjusted Means, Cmax",[3]; [10],70.7%
same,Adjusted geometric mean Cmax,"[3]; 100-mg tablets, fasted (reference), mixed-effects model",533.1 ng/mL
same,Arithmetic mean CL/F,"[3]; Treatment A: single oral 100-mg dose, tablets, fasted, n = 24, mean ± SD",11.8 ± 2.5 L/h
same,Geometric mean CL/F,"[3]; Treatment A: single oral 100-mg dose, tablets, fasted, n = 24, value (geometric %CV)",11.5 (24) L/h
same,Arithmetic mean CL/F,"[3]; Treatment B: single oral 100-mg dose, tablets + high-fat meal, n = 23, mean ± SD",11.7 ± 2.8 L/h
same,Geometric mean CL/F,"[3]; Treatment B: single oral 100-mg dose, tablets + high-fat meal, n = 23, value (geometric %CV)",11.4 (24) L/h
same,Arithmetic mean CL/F,"[3]; Treatment C: single oral 100-mg dose, tablets + rabeprazole 20 mg, fasted, n = 23, mean ± SD",11.9 ± 2.5 L/h
same,Geometric mean CL/F,"[3]; Treatment C: single oral 100-mg dose, tablets + rabeprazole 20 mg, fasted, n = 23, value (geometric %CV)",11.6 (24) L/h
same,Arithmetic mean CL/F,"[3]; Treatment D: single oral 100-mg dose, oral solution, fasted, n = 24, mean ± SD",11.0 ± 2.4 L/h
same,Geometric mean CL/F,"[3]; Treatment D: single oral 100-mg dose, oral solution, fasted, n = 24, value (geometric %CV)",10.7 (24) L/h
same,AUC(0-inf),"[3]; 100 mg, Arithmetic mean AUCinf, Treatment A: single oral 100-mg dose, tablets, fasted, n = 24, mean ± SD",8960 ± 2380 ng·h/mL
same,AUC(0-inf),"[3]; 100 mg, Arithmetic mean AUCinf, Treatment B: single oral 100-mg dose, tablets + high-fat meal, n = 23, mean ± SD",9030 ± 2280 ng·h/mL
same,AUC(0-inf),"[3]; 100 mg, Arithmetic mean AUCinf, Treatment D: single oral 100-mg dose, oral solution, fasted, n = 24, mean ± SD",9620 ± 2440 ng·h/mL
same,AUC(0-t),"[3]; 100 mg, Arithmetic mean AUClast, Treatment A: single oral 100-mg dose, tablets, fasted, n = 24, mean ± SD",8380 ± 1990 ng·h/mL
same,AUC(0-t),"[3]; 100 mg, Arithmetic mean AUClast, Treatment B: single oral 100-mg dose, tablets + high-fat meal, n = 23, mean ± SD",8460 ± 1940 ng·h/mL
same,AUC(0-t),"[3]; 100 mg, Arithmetic mean AUClast, Treatment D: single oral 100-mg dose, oral solution, fasted, n = 24, mean ± SD",8990 ± 2040 ng·h/mL
same,Cmax,"[3]; 100 mg, Arithmetic mean Cmax, Treatment A: single oral 100-mg dose, tablets, fasted, n = 24, mean ± SD",559 ± 115 ng/mL
same,Cmax,"[3]; 100 mg, Arithmetic mean Cmax, Treatment D: single oral 100-mg dose, oral solution, fasted, n = 24, mean ± SD",722 ± 185 ng/mL
same,half-life,"[3]; 100 mg, Arithmetic mean t1/2, Treatment A: single oral 100-mg dose, tablets, fasted, n = 24, mean ± SD",24.2 ± 5.2 h
same,half-life,"[3]; 100 mg, Arithmetic mean t1/2, Treatment B: single oral 100-mg dose, tablets + high-fat meal, n = 23, mean ± SD",23.7 ± 6 h
same,half-life,"[3]; 100 mg, Arithmetic mean t1/2, Treatment D: single oral 100-mg dose, oral solution, fasted, n = 24, mean ± SD",24.1 ± 5.4 h
same,AUC(0-inf),"[3]; 100 mg, Geometric mean AUCinf, Treatment A: single oral 100-mg dose, tablets, fasted, n = 24, value (geometric %CV)",8710 ng·h/mL
same,AUC(0-inf),"[3]; 100 mg, Geometric mean AUCinf, Treatment B: single oral 100-mg dose, tablets + high-fat meal, n = 23, value (geometric %CV)",8780 ng·h/mL
same,AUC(0-inf),"[3]; 100 mg, Geometric mean AUCinf, Treatment D: single oral 100-mg dose, oral solution, fasted, n = 24, value (geometric %CV)",9360 ng·h/mL
same,AUC(0-t),"[3]; 100 mg, Geometric mean AUClast, Treatment B: single oral 100-mg dose, tablets + high-fat meal, n = 23, value (geometric %CV)",8260 ng·h/mL
same,AUC(0-t),"[3]; 100 mg, Geometric mean AUClast, Treatment D: single oral 100-mg dose, oral solution, fasted, n = 24, value (geometric %CV)",8790 ng·h/mL
same,Cmax,"[3]; 100 mg, Geometric mean Cmax, Treatment A: single oral 100-mg dose, tablets, fasted, n = 24, value (geometric %CV)",548 ng/mL
same,Cmax,"[3]; 100 mg, Geometric mean Cmax, Treatment B: single oral 100-mg dose, tablets + high-fat meal, n = 23, value (geometric %CV)",489 ng/mL
same,Cmax,"[3]; 100 mg, Geometric mean Cmax, Treatment D: single oral 100-mg dose, oral solution, fasted, n = 24, value (geometric %CV)",705 ng/mL
same,Tmax,"[3]; 100 mg, Treatment B: single oral 100-mg dose, tablets + high-fat meal, n = 23",2 h
same,Tmax,"[3]; 100 mg, Treatment D: single oral 100-mg dose, oral solution, fasted, n = 24",1 h
same,AUC(0-inf),"[3]; Arithmetic mean AUCinf, Treatment C: single oral 100-mg dose, tablets + rabeprazole 20 mg, fasted, n = 23, mean ± SD",8880 ± 2430 ng·h/mL
same,AUC(0-t),"[3]; Arithmetic mean AUClast, Treatment C: single oral 100-mg dose, tablets + rabeprazole 20 mg, fasted, n = 23, mean ± SD",8190 ± 1930 ng·h/mL
same,Cmax,"[3]; Arithmetic mean Cmax, Treatment C: single oral 100-mg dose, tablets + rabeprazole 20 mg, fasted, n = 23, mean ± SD",398 ± 114 ng/mL
same,AUC(0-inf),"[3]; Geometric mean AUCinf, Treatment C: single oral 100-mg dose, tablets + rabeprazole 20 mg, fasted, n = 23, value (geometric %CV)",8630 ng·h/mL
same,AUC(0-t),"[3]; Geometric mean AUClast, Treatment C: single oral 100-mg dose, tablets + rabeprazole 20 mg, fasted, n = 23, value (geometric %CV)",8010 ng·h/mL
same,Cmax,"[3]; Geometric mean Cmax, Treatment C: single oral 100-mg dose, tablets + rabeprazole 20 mg, fasted, n = 23, value (geometric %CV)",383 ng/mL
same,Tmax,"[3]; Treatment C: single oral 100-mg dose, tablets + rabeprazole 20 mg, fasted, n = 23",2 h
same,Higher Cmax with the oral solution than with the tablet formulation,"[3]; single 100-mg oral dose, fasted",~30%
